{"data": "Results of several laboratories", "organism": "Staphylococcus aureus", "read-out": "microbial growth", "note": "Each line is one published result; the experiments were not run side by side."}
{"Compound": "CCCCCCCC(=O)CP(=O)(O)O", "test system": "ATCC33591 MRSA", "conditions": "drug-resistant strain", "MIC": "200 µg/mL"}
{"Compound": "CNC(=O)c1cc(Oc2ccc(NC(=O)Nc3cccc(C(F)(F)F)c3)cc2)ccn1", "test system": "NCTC8325", "MIC": "> 100 µM"}
{"Compound": "CC1(C)CC[C@]2(C(=O)O)CC[C@]3(C)C(=CC[C@@H]4[C@@]5(C)CC[C@H](O)C(C)(C)[C@@H]5CC[C@]43C)[C@@H]2C1", "test system": "USA400", "MIC": "256 µg/mL"}
{"Compound": "C/C(=C\\C(=O)OCCCCCCCCC(=O)O)C[C@@H]1OC[C@H](C[C@@H]2O[C@H]2[C@@H](C)[C@H](C)O)[C@@H](O)[C@H]1O", "test system": "MRSA", "conditions": "drug-resistant strain", "MIC": "0.5 µM"}
{"Compound": "c1cncc(-c2nc3ccccc3[nH]2)c1", "assay": "broth dilution", "test system": "ATCC43300 MRSA", "conditions": "drug-resistant strain", "MIC": "256 µg/mL"}
{"Compound": "O=C(Nc1cccc(-c2cc(C(=O)O)no2)c1)Nc1ccc(Cl)c(Cl)c1", "assay": "broth dilution", "test system": "ATCC29213", "MIC": "> 64 µg/mL"}
{"Compound": "c1ccc2[nH]c(-c3ccc4c(c3)OCO4)nc2c1", "assay": "broth dilution", "test system": "ATCC43300 MRSA", "conditions": "drug-resistant strain", "MIC": "256 µg/mL"}
{"Compound": "COc1ccc(Cc2cnc(N)nc2N)cc1OC", "assay": "broth dilution", "MIC": "~50 µM"}
{"Compound": "COC(=O)c1cc(-c2cccc(NC(=O)Nc3ccccc3OC)c2)on1", "assay": "broth dilution", "test system": "ATCC29213", "MIC": "> 64 µg/mL"}
{"Compound": "CN[C@H](CC(C)C)C(=O)N[C@H]1C(=O)N[C@@H](CC(N)=O)C(=O)N[C@H]2C(=O)N[C@H]3C(=O)N[C@H](C(=O)N[C@H](C(=O)O)c4cc(O)cc(O)c4-c4cc3ccc4O)[C@H](O)c3ccc(c(Cl)c3)Oc3cc2cc(c3O[C@@H]2O[C@H](CO)[C@@H](O)[C@H](O)[C@H]2O[C@H]2C[C@](C)(N)[C@H](O)[C@H](C)O2)Oc2ccc(cc2Cl)[C@H]1O", "assay": "broth dilution", "test system": "ATCC25923", "MIC": "1 µg/mL"}
{"Compound": "O=[N+]([O-])c1ccc(/C=N/Nc2nc(Nc3ccccc3)nc(N3CCOCC3)n2)o1", "MIC": "29 µM"}
{"Compound": "Clc1ccc(-c2nc3ccccc3n2Cc2ccccc2)cc1Cl", "assay": "broth dilution", "test system": "ATCC43300 MRSA", "conditions": "drug-resistant strain", "MIC": "16 µg/mL"}
{"Compound": "Cc1ccc2[nH]c3c(c2c1)CCCC3NCCc1ccc(O)cc1 (stereo not shown)", "assay": "broth dilution", "test system": "MRSA USA300", "MIC": "16 µg/mL"}
{"Compound": "COc1ccc(-c2nc3ccccc3[nH]2)cc1O", "assay": "broth dilution", "test system": "ATCC43300 MRSA", "conditions": "drug-resistant strain", "MIC": "256 µg/mL"}
{"Compound": "COC(=O)c1cc(-c2cccc(NC(=O)Nc3cc(Cl)ccc3Cl)c2)on1", "assay": "broth dilution", "test system": "ATCC29213", "MIC": "> 64 µg/mL"}
{"Compound": "CCCC(=O)CP(=O)(O)O", "test system": "ATCC33591 MRSA", "conditions": "drug-resistant strain", "MIC": "> 200 µg/mL"}
{"Compound": "Cc1ccc2nc(-c3c(F)cccc3Cl)[nH]c2c1", "assay": "broth dilution", "test system": "ATCC43300 MRSA", "conditions": "drug-resistant strain", "MIC": "64 µg/mL"}
{"Compound": "COC(=O)c1cc(-c2cccc(NC(=S)Nc3ccc(OC)cc3)c2)on1", "assay": "broth dilution", "test system": "ATCC29213", "MIC": "> 64 µg/mL"}
{"Compound": "CCCCCC/C=C\\CCCCCCCCCc1cc(O)cc(O)c1", "assay": "broth dilution", "test system": "USA300", "conditions": "drug-resistant strain", "MIC": "> 64 µg/mL"}
